Source: ChEMBL document CHEMBL5724801, “EUbOPEN Chemogenomics Library - Multiplex” (2024)
Several values for one entry are separate records, joined by “and”; a condition that tells them apart may be missing. Equal entries are not always repeated.

Tested on: Fibroblast
Test: Multiplex assay against human fibroblast
Format: toxicity, cell-based
In short: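 With compound added, live cells were imaged on a CQ1 microscope at 37°C and 5% CO2; staining with Hoechst33342, BioTracker Green Microtubule Cytoskeleton Dye, MitoTracker Red and Annexin V Alexa Fluor 680 had been done at seeding. The CellPathfinder machine-learning gating scheme split cells into Hoechst high-intensity objects or normal cells, normal cells into healthy, pyknosed or fragmented nuclei, and pyknosed cells into mitotic or apoptotic. The tubulin, mitochondrial-mass and membrane-permeability phenotypes are per cents of healthy-nucleus cells.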

[1] = 12 h, 1 µM, compound concentration 1 uM
[2] = 12 h, 10 µM, compound concentration 10 uM
[3] = 24 h, 1 µM, compound concentration 1 uM
[4] = 24 h, 10 µM, compound concentration 10 uM
[5] = 48 h, 1 µM, compound concentration 1 uM
[6] = 48 h, 10 µM, compound concentration 10 uM

## CN1CC[C@@]23CCCC[C@@H]2[C@@H]1Cc1ccc(O)cc13.O=C(O)C(O)C(O)C(=O)O
[1]
  Population Apoptotic (%): 6.98% and 13.16%
  Population Fragmented Nuclei (%): 5.26% and 4.9%
  Population Healthy Nuclei (%): 69.59% and 79.59%
  Population Hoechst High Intensity Objects (%): 0%
  Population Membrane Permeable-Phenotype (%): 1.68% and 2.05%
  Population Mitochondria Different-Phenotype (%): 8.4% and 8.21%
  Population Mitotic Cells (%): 93.02% and 86.84%
  Population Normal (%): 100%
  Population Pyknosed Nuclei (%): 25.15% and 15.51%
  Population Tubulin-Different-Phenotype (%): 15.97% and 20.51%
  Total Cell Count: 171 and 245
[2]
  Population Apoptotic (%): 8.2% and 12.82%
  Population Fragmented Nuclei (%): 8.77% and 7.24%
  Population Healthy Nuclei (%): 64.47% and 79.31%
  Population Hoechst High Intensity Objects (%): 0%
  Population Membrane Permeable-Phenotype (%): 2.72% and 2.17%
  Population Mitochondria Different-Phenotype (%): 6.12% and 5.65%
  Population Mitotic Cells (%): 91.8% and 87.18%
  Population Normal (%): 100%
  Population Pyknosed Nuclei (%): 26.75% and 13.45%
  Population Tubulin-Different-Phenotype (%): 14.29% and 18.26%
  Total Cell Count: 228 and 290
[3]
  Population Apoptotic (%): 13.16% and 10.71%
  Population Fragmented Nuclei (%): 6.63% and 3.19%
  Population Healthy Nuclei (%): 72.38% and 85.66%
  Population Hoechst High Intensity Objects (%): 0%
  Population Membrane Permeable-Phenotype (%): 0% and 2.79%
  Population Mitochondria Different-Phenotype (%): 9.92% and 5.12%
  Population Mitotic Cells (%): 86.84% and 89.29%
  Population Normal (%): 100%
  Population Pyknosed Nuclei (%): 20.99% and 11.16%
  Population Tubulin-Different-Phenotype (%): 17.56% and 14.88%
  Total Cell Count: 181 and 251
[4]
  Population Apoptotic (%): 17.74% and 18.92%
  Population Fragmented Nuclei (%): 9.16% and 7.39%
  Population Healthy Nuclei (%): 68.13% and 79.58%
  Population Hoechst High Intensity Objects (%): 0%
  Population Membrane Permeable-Phenotype (%): 2.15% and 2.21%
  Population Mitochondria Different-Phenotype (%): 5.38% and 4.42%
  Population Mitotic Cells (%): 82.26% and 81.08%
  Population Normal (%): 100%
  Population Pyknosed Nuclei (%): 22.71% and 13.03%
  Population Tubulin-Different-Phenotype (%): 19.89% and 17.7%
  Total Cell Count: 273 and 284
[5]
  Population Apoptotic (%): 30.77% and 40%
  Population Fragmented Nuclei (%): 9.57% and 5.1%
  Population Healthy Nuclei (%): 84.21% and 89.02%
  Population Hoechst High Intensity Objects (%): 0%
  Population Membrane Permeable-Phenotype (%): 0.57% and 3.52%
  Population Mitotic Cells (%): 69.23% and 60%
  Population Normal (%): 100%
  Population Pyknosed Nuclei (%): 6.22% and 5.88%
  Population Tubulin-Different-Phenotype (%): 6.82% and 14.54%
  Total Cell Count: 209 and 255
[6]
  Population Apoptotic (%): 15.38% and 35.29%
  Population Fragmented Nuclei (%): 6.34% and 8.95%
  Population Healthy Nuclei (%): 88.81% and 85.62%
  Population Hoechst High Intensity Objects (%): 0%
  Population Membrane Permeable-Phenotype (%): 0.84% and 4.1%
  Population Mitochondria Different-Phenotype (%): 6.72% and 1.87%
  Population Mitotic Cells (%): 84.62% and 64.71%
  Population Normal (%): 100%
  Population Pyknosed Nuclei (%): 4.85% and 5.43%
  Population Tubulin-Different-Phenotype (%): 7.56% and 19.4%
  Total Cell Count: 268 and 313

## CCn1c(-c2ccncc2)cc2c1CCNC2=O
[1]
  Population Apoptotic (%): 13.79% and 16.67%
  Population Fragmented Nuclei (%): 13.56% and 3.83%
  Population Healthy Nuclei (%): 70.06% and 79.78%
  Population Hoechst High Intensity Objects (%): 0%
  Population Membrane Permeable-Phenotype (%): 2.42% and 2.74%
  Population Mitochondria Different-Phenotype (%): 8.06% and 6.85%
  Population Mitotic Cells (%): 86.21% and 83.33%
  Population Normal (%): 100%
  Population Pyknosed Nuclei (%): 16.38% and 16.39%
  Population Tubulin-Different-Phenotype (%): 12.9% and 11.64%
  Total Cell Count: 177 and 183
[2]
  Population Healthy Nuclei (%): 69.44% and 89.58%
  Population Hoechst High Intensity Objects (%): 0%
  Population Membrane Permeable-Phenotype (%): 6.4% and 2.91%
  Population Mitochondria Different-Phenotype (%): 11.2% and 12.79%
  Population Mitotic Cells (%): 88.89% and 60%
  Population Normal (%): 100%
  Population Pyknosed Nuclei (%): 15% and 7.81%
  Population Tubulin-Different-Phenotype (%): 12% and 12.79%
  Total Cell Count: 180 and 192
[3]
  Population Apoptotic (%): 19.51% and 13.16%
  Population Healthy Nuclei (%): 62.05% and 74.05%
  Population Hoechst High Intensity Objects (%): 0%
  Population Membrane Permeable-Phenotype (%): 4.96% and 1.46%
  Population Mitochondria Different-Phenotype (%): 7.44% and 7.3%
  Population Mitotic Cells (%): 80.49% and 86.84%
  Population Normal (%): 100%
  Population Pyknosed Nuclei (%): 21.03% and 20.54%
  Population Tubulin-Different-Phenotype (%): 16.53% and 14.6%
  Total Cell Count: 195 and 185
[4]
  Population Healthy Nuclei (%): 70.39% and 84.97%
  Population Hoechst High Intensity Objects (%): 0%
  Population Membrane Permeable-Phenotype (%): 7.14% and 3.66%
  Population Mitochondria Different-Phenotype (%): 6.35% and 12.8%
  Population Mitotic Cells (%): 92.86% and 57.69%
  Population Normal (%): 100%
  Population Pyknosed Nuclei (%): 15.64% and 13.47%
  Population Tubulin-Different-Phenotype (%): 10.32% and 17.07%
  Total Cell Count: 179 and 193
[5]
  Population Apoptotic (%): 33.33%
  Population Fragmented Nuclei (%): 17.79% and 7.69%
  Population Healthy Nuclei (%): 75% and 86.54%
  Population Hoechst High Intensity Objects (%): 0%
  Population Membrane Permeable-Phenotype (%): 3.85% and 5%
  Population Mitotic Cells (%): 66.67%
  Population Normal (%): 100%
  Population Pyknosed Nuclei (%): 7.21% and 5.77%
  Population Tubulin-Different-Phenotype (%): 23.08% and 22.22%
  Total Cell Count: 208
[6]
  Population Apoptotic (%): 11.76% and 35.14%
  Population Fragmented Nuclei (%): 16.11% and 6.99%
  Population Healthy Nuclei (%): 65% and 73.12%
  Population Hoechst High Intensity Objects (%): 0%
  Population Membrane Permeable-Phenotype (%): 0% and 11.03%
  Population Mitochondria Different-Phenotype (%): 20.51% and 11.76%
  Population Mitotic Cells (%): 88.24% and 64.86%
  Population Normal (%): 100%
  Population Pyknosed Nuclei (%): 18.89% and 19.89%
  Population Tubulin-Different-Phenotype (%): 6.84% and 18.38%
  Total Cell Count: 180 and 186

## O=C1NC(NC23CC4CC(CC(C4)C2)C3)=N/C1=C\c1ccc2ncsc2c1
[1]
  Population Apoptotic (%): 51.97% and 44.44%
  Population Fragmented Nuclei (%): 23.55% and 19.79%
  Population Healthy Nuclei (%): 57.53% and 66.62%
  Population Hoechst High Intensity Objects (%): 0%
  Population Membrane Permeable-Phenotype (%): 1.3% and 2.27%
  Population Mitochondria Different-Phenotype (%): 3.63% and 2.49%
  Population Mitotic Cells (%): 48.03% and 55.56%
  Population Normal (%): 100%
  Population Pyknosed Nuclei (%): 18.93% and 13.6%
  Population Tubulin-Different-Phenotype (%): 8.81% and 11.79%
  Total Cell Count: 671 and 662
[2]
  Population Apoptotic (%): 45.21% and 45.31%
  Population Fragmented Nuclei (%): 36.23% and 36.1%
  Population Healthy Nuclei (%): 32.66% and 30.01%
  Population Hoechst High Intensity Objects (%): 28.04% and 33.79%
  Population Membrane Permeable-Phenotype (%): 0.36% and 0.46%
  Population Mitochondria Different-Phenotype (%): 0%
  Population Mitotic Cells (%): 54.79% and 54.69%
  Population Normal (%): 71.96% and 66.21%
  Population Pyknosed Nuclei (%): 31.11% and 33.89%
  Population Tubulin-Different-Phenotype (%): 0.73% and 7.37%
  Total Cell Count: 1166 and 1092
[3]
  Population Apoptotic (%): 49.15% and 52.44%
  Population Fragmented Nuclei (%): 25.03% and 19.5%
  Population Healthy Nuclei (%): 59% and 67.8%
  Population Hoechst High Intensity Objects (%): 0% and 0.15%
  Population Membrane Permeable-Phenotype (%): 2.52% and 1.37%
  Population Mitochondria Different-Phenotype (%): 0.92% and 0.91%
  Population Mitotic Cells (%): 50.85% and 47.56%
  Population Normal (%): 100% and 99.85%
  Population Pyknosed Nuclei (%): 15.97% and 12.69%
  Population Tubulin-Different-Phenotype (%): 12.84% and 17.12%
  Total Cell Count: 739 and 647
[4]
  Population Apoptotic (%): 48.2% and 49.02%
  Population Fragmented Nuclei (%): 28.62% and 33.38%
  Population Healthy Nuclei (%): 37.8% and 32.44%
  Population Hoechst High Intensity Objects (%): 27.11% and 32.18%
  Population Membrane Permeable-Phenotype (%): 0.64% and 0.41%
  Population Mitochondria Different-Phenotype (%): 0.32% and 0%
  Population Mitotic Cells (%): 51.8% and 50.98%
  Population Normal (%): 72.89% and 67.82%
  Population Pyknosed Nuclei (%): 33.57% and 34.18%
  Population Tubulin-Different-Phenotype (%): 1.6% and 2.89%
  Total Cell Count: 1136 and 1100
[5]
  Population Apoptotic (%): 58.9% and 52.22%
  Population Fragmented Nuclei (%): 13.24% and 13.94%
  Population Healthy Nuclei (%): 69.8% and 71.47%
  Population Hoechst High Intensity Objects (%): 0%
  Population Membrane Permeable-Phenotype (%): 1.5% and 2.72%
  Population Mitochondria Different-Phenotype (%): 1.5% and 0.91%
  Population Mitotic Cells (%): 41.1% and 47.78%
  Population Normal (%): 100%
  Population Pyknosed Nuclei (%): 16.96% and 14.59%
  Population Tubulin-Different-Phenotype (%): 20.97% and 31.75%
  Total Cell Count: 861 and 617
[6]
  Population Apoptotic (%): 50.75% and 49.7%
  Population Fragmented Nuclei (%): 29.22% and 30.74%
  Population Healthy Nuclei (%): 35.44% and 26.72%
  Population Hoechst High Intensity Objects (%): 25.71% and 37.77%
  Population Membrane Permeable-Phenotype (%): 0.6% and 0.49%
  Population Mitochondria Different-Phenotype (%): 0.6% and 0%
  Population Mitotic Cells (%): 49.25% and 50.3%
  Population Normal (%): 74.29% and 62.23%
  Population Pyknosed Nuclei (%): 35.34% and 42.54%
  Population Tubulin-Different-Phenotype (%): 1.19% and 2.91%
  Total Cell Count: 1276 and 1239
